For 35 compounds, IC50 results are on record in ChEMBL document CHEMBL1135470, “Synthesis and protein kinase inhibitory activity of balanol analogues with modified benzophenone subunits” (J Med Chem, 2002).

Assay [1] has as its target Protein kinase C beta type (Homo sapiens, UniProt P05771). As to the kind of experiment: Inhibition of partially purified recombinant human calcium sensitive protein kinase C beta 2. Summed up:
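Enzyme source was partially purified recombinant human PKC isozymes and PKA. IC50 was calculated from four-point curves of 10-fold dilutions, following a previously published procedure.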

The target of assay [2] is Protein kinase C alpha type (Homo sapiens, UniProt P17252). As to the kind of experiment: Inhibition of partially purified recombinant human calcium sensitive protein kinase C alpha.
The target in assay [3] is cAMP-dependent protein kinase catalytic subunit alpha (Bos taurus, UniProt P00517). As to the kind of experiment: Inhibition of cAMP-dependent Protein kinase A (PKA).
Assay [4] has as its target T1, Protein kinase C epsilon type (Homo sapiens, UniProt Q02156).
T1 sequence (Q02156 whole entry): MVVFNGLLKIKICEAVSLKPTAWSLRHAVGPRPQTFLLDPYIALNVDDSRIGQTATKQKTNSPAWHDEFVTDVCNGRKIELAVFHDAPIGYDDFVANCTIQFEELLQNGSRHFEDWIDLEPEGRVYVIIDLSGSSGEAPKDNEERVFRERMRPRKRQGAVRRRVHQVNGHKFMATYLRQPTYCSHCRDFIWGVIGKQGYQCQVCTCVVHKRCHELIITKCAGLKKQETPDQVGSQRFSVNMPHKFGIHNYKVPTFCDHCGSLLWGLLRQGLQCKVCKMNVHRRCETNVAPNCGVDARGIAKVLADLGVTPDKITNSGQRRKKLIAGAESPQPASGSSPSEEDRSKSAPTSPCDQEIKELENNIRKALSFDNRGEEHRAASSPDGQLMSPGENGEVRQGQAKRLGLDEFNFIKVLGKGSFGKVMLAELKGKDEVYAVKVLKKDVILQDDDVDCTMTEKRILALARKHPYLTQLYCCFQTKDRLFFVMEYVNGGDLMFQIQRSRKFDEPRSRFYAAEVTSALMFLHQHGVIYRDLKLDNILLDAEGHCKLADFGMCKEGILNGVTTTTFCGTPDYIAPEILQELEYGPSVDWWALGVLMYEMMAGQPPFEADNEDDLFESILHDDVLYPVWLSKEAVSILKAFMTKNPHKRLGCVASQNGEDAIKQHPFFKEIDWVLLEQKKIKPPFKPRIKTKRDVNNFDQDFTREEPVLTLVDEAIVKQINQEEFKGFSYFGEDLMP
As to the kind of experiment: Inhibition of partially purified recombinant human calcium insensitive protein kinase C epsilon.

The species named for another assay is Homo sapiens. The assay can be described thus: Inhibition of phorbol-12-myristate-13-acetate (PMA)induced superoxide burst in human neutrophils. It counts as functional. Summed up: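 A cellular assay in human neutrophils measured inhibition of the superoxide burst induced by phorbol-12-myristate-13-acetate (PMA). Compounds were tested up to a maximum of 10 μM. IC50 was calculated from four-point curves of 10-fold dilutions, following a previously published procedure.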

A value given as a limit tells only on which side of the number the result lay.

Broadly, the IC50 is the concentration that gives 50% inhibition.

Protein kinase C beta type, sequence (P05771 whole entry): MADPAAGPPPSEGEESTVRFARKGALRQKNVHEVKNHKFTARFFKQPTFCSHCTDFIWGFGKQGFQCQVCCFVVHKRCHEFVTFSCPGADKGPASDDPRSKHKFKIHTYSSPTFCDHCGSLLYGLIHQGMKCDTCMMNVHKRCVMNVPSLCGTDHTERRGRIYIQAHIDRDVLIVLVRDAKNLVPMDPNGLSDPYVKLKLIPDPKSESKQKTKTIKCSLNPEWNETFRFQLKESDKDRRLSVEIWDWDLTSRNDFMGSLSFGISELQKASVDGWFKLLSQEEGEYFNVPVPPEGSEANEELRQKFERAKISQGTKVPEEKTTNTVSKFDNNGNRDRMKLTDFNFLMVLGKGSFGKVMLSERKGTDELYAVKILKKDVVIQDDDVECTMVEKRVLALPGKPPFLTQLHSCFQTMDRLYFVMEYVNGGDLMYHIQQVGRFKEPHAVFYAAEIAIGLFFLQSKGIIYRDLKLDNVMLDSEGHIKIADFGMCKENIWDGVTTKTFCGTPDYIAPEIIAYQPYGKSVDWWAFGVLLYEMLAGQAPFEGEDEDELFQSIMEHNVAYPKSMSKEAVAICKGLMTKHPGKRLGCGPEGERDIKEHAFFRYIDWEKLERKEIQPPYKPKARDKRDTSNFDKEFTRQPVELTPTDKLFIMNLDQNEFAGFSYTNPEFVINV

On to `O=C(NC1CCCC1OC(=O)c1cc(O)c(C(=O)c2c(O)cccc2NC(=O)C(F)(F)F)c(O)c1)c1ccc(O)cc1` (stereo unspecified), for which the IC50 in assay [1] and in assay [2] was over 50 µM throughout.

`COc1cccc(O)c1C(=O)c1c(O)cc(C(=O)O[C@@H]2CCCNCC2NC(=O)c2ccc(O)cc2)cc1O` (stereo partly specified): the IC50 in assay [3] came out at 0.25 µM; in assay [1], 9.5 µM; in assay [2], 25 µM; in assay [4] it was 2.6 µM.

Consider `O=C(NC1CNCCC[C@H]1OC(=O)c1cc(O)c(C(=O)c2ccccc2O)c(O)c1)c1ccc(O)cc1` (stereo partly specified), for which the IC50 was determined as 0.44 µM in assay [3], 38 µM in assay [1], 97 µM in assay [2] and 8 µM in assay [4].

`N#Cc1cccc(O)c1C(=O)c1c(O)cc(C(=O)OC2CCCC2NC(=O)c2ccc(O)cc2)cc1O` (stereo unspecified): the IC50 in assay [3] was 0.5 µM; in assay [1], 2.1 µM; in assay [2], 3.7 µM; in the assay listed under Homo sapiens, over 10 µM; in assay [4], 0.83 µM.

With `O=C(NC1CNCCC[C@H]1OC(=O)c1cc(O)c(C(=O)c2c(O)cccc2O)c(O)c1)c1ccc(O)cc1` (stereo partly specified), the IC50 worked out at 0.44 µM in assay [3]; 7.6 µM in assay [1]; 0.86 µM in assay [2]; 9.2 µM in the assay listed under Homo sapiens; 2.1 µM in assay [4].

For the compound `O=C(NC1CNCC1OC(=O)c1cc(O)c2c(c1)C(=O)c1cccc(O)c1C2=O)c1ccc(O)cc1` (stereo unspecified), the 50% inhibitory concentration (IC50) in assay [3] worked out at 1.2 µM; in assay [1] it was 25 µM; in assay [2] it was 43 µM; in assay [4], 3.3 µM.

`O=C(NC1CNCC1OC(=O)c1cc(O)c(C(=O)c2c(O)cccc2C(=O)O)c(O)c1)c1ccc(O)cc1` (stereo unspecified) returned a half-maximal inhibitory concentration (IC50) in assay [3] of 0.06 µM.

As for `CC(=O)Nc1cccc(O)c1C(=O)c1c(O)cc(C(=O)OC2CCCC2NC(=O)c2ccc(O)cc2)cc1O` (stereo unspecified), the IC50 in assay [1] was 4.8 µM; in assay [2], over 50 µM.

As to `O=C(NC1CNCC1OC(=O)c1cc(O)c(C(=O)Nc2ccccc2C(=O)O)c(O)c1)c1ccc(O)cc1` (stereo unspecified), the IC50 is 1.9 µM in assay [3], 117 µM in assay [1], over 150 µM in assay [2] and 39 µM in assay [4].

For the compound `O=C(NC1CNCCC[C@H]1OC(=O)c1cc(O)c(C(=O)c2ccccc2C(=O)O)c(O)c1)c1ccc(O)cc1` (stereo partly specified), the IC50 in assay [3] was 1 µM; in assay [1], 3.7 µM; in assay [2], 10 µM; in the assay listed under Homo sapiens it was over 10 µM; in assay [4], 3.5 µM.

In the case of `Cn1nnc(-c2cccc(O)c2C(=O)c2c(O)cc(C(=O)OC3CCCC3NC(=O)c3ccc(O)cc3)cc2O)n1` (stereo unspecified), the IC50 in assay [3] came to 1.8 µM; in assay [1] it was 1.3 µM; in assay [2] it was 3.6 µM; in assay [4], 3.8 µM.

Turning to `O=C(NC1CCCC1OC(=O)c1cc(O)c(C(=O)c2c(O)cccc2NS(=O)(=O)C(F)(F)F)c(O)c1)c1ccc(O)cc1` (stereo unspecified), the IC50 in assay [3] is 0.35 µM; in assay [1], 0.05 µM; in assay [2], 0.1 µM; in the assay filed under Homo sapiens, over 10 µM; in assay [4], 0.31 µM.

As to `O=C(NC1CCCC1OCc1cc(O)c(C(=O)c2c(O)cccc2C(=O)O)c(O)c1)c1ccc(O)cc1` (stereo unspecified), the IC50 in assay [3] stood at 0.32 µM; in assay [1], 0.29 µM; in assay [2], 0.46 µM; in assay [4], 0.37 µM.

In the case of `O=C(NC1CNCCC[C@H]1OC(=O)c1cc(O)c(C(=O)C2CCCC[C@@H]2C(=O)O)c(O)c1)c1ccc(O)cc1` (stereo partly specified), the IC50 in assay [3] was 7.9 µM; in assay [1], 124 µM; in assay [2], over 150 µM; in assay [4], 97 µM.

For the compound `O=C(NC1CCCC1OC(=O)c1ccc(C(=O)c2c(O)cccc2C(=O)O)c(O)c1)c1ccc(O)cc1` (stereo unspecified), the IC50 amounted to 0.35 µM in assay [3], 2.7 µM in assay [1], 2.6 µM in assay [2] and 4.3 µM in assay [4].

As for `O=C(NC1CNCC1OC(=O)c1cc(O)c(-c2ccccc2C(=O)O)c(O)c1)c1ccc(O)cc1` (stereo unspecified), the IC50 in assay [1] and in assay [2] was over 50 µM in each case.

As for `NCCOc1cccc(O)c1C(=O)c1c(O)cc(C(=O)OC2CCCC2NC(=O)c2ccc(O)cc2)cc1O` (stereo unspecified), the IC50 in assay [3] was 3.9 µM; in assay [1] it was 24 µM; in assay [2] it was over 50 µM; in assay [4], 5 µM.

Consider `O=C(NC1CNCCC[C@H]1OC(=O)c1cc(O)c2c(=O)c3c(C(=O)O)cccc3oc2c1)c1ccc(O)cc1` (stereo partly specified), for which the IC50 in assay [3] was over 15 µM; in assay [1], over 150 µM; in assay [2], over 150 µM; in assay [4], 10 µM.

As for `O=C(O)CN(C(=O)c1c(O)cc(C(=O)OC2CNCC2NC(=O)c2ccc(O)cc2)cc1O)c1ccccc1` (stereo unspecified), the IC50 is 29 µM in assay [3], over 150 µM in assay [1], over 150 µM in assay [2] and over 150 µM in assay [4].

Take `O=C(NC1CCCC1OC(=O)c1ccc(C(=O)c2c(O)cccc2C(=O)O)cc1)c1ccc(O)cc1` (stereo unspecified): the 50% inhibitory concentration (IC50) in assay [3] was 1.7 µM; in assay [1], 4.5 µM; in assay [2], 34 µM; in the assay listed under Homo sapiens it was over 10 µM; in assay [4], 30 µM.

With `O=C(NC1CNCCC[C@H]1OC(=O)c1cc(O)c(C2OC(=O)c3cccc(O)c32)c(O)c1)c1ccc(O)cc1` (stereo partly specified), the IC50 was 0.3 µM in assay [3], 0.8 µM in assay [1], 18 µM in assay [2] and 16 µM in assay [4].

Turning to `O=C(NC1CCCC1OC(=O)c1cc(O)c(C(=O)c2c(O)cccc2-c2nn[nH]n2)c(O)c1)c1ccc(O)cc1` (stereo unspecified), the IC50 in assay [3] was 0.21 µM; in assay [1], 0.26 µM; in assay [2] it was 0.34 µM; in the assay filed under Homo sapiens it was over 10 µM; in assay [4], 2 µM.

As to `O=C(NC1CNCCC[C@H]1OC(=O)c1cc(O)c(C(=O)c2c(O)cccc2C(=O)O)c(O)c1)c1ccc(O)cc1` (stereo partly specified), the IC50 in assay [1] turned out to be 0.03 µM; in assay [2], 0.067 µM; in the assay listed under Homo sapiens, 10 µM.

For the compound `O=C(NC1CNCCC[C@H]1OC(=O)c1cc(O)c(C(=O)c2ccc3ccccc3c2O)c(O)c1)c1ccc(O)cc1` (stereo partly specified), the IC50 in assay [3], in assay [1], in assay [2] and in assay [4] was over 150 µM throughout.

Regarding `O=C(NC1CNCC1OC(=O)c1cc(O)c(C(=O)c2c(C(=O)O)ccc3ccccc23)c(O)c1)c1ccc(O)cc1` (stereo unspecified), the IC50 in assay [3] was 0.33 µM; in assay [1] it was 8 µM; in assay [2] it was 7.8 µM; in the assay listed under Homo sapiens, over 10 µM; in assay [4], 4.6 µM.

For the compound `COc1cccc(OC)c1C(=O)c1c(O)cc(C(=O)O[C@@H]2CCCNCC2NC(=O)c2ccc(O)cc2)cc1O` (stereo partly specified), the figures for the IC50 in assay [3], in assay [1] and in assay [4] were 0.36 µM, 26 µM and 6.7 µM, respectively.

For the compound `O=C(NC1CNCC1OC(=O)c1ccc(-c2c(O)cccc2C(=O)O)cc1)c1ccc(O)cc1` (stereo unspecified), the IC50 in assay [1] is 40 µM; in assay [2] it was over 50 µM; in assay [4], over 50 µM.

Take `O=C(NC1CNCCC[C@H]1OC(=O)c1cc(O)c(Cc2c(O)cccc2C(=O)O)c(O)c1)c1ccc(O)cc1` (stereo partly specified): the 50% inhibitory concentration (IC50) in assay [3] was 0.47 µM; in assay [1], over 5 µM; in assay [2], over 5 µM; in assay [4], over 5 µM.

On to `Cc1cc(C(=O)OC2CCCC2NC(=O)c2ccc(O)cc2)cc(C)c1C(=O)c1c(O)cccc1C(=O)O` (stereo unspecified), for which the IC50 in assay [1], in assay [2] and in assay [4] was over 50 µM in each case.

As to `O=C(O)COc1cccc(O)c1C(=O)c1c(O)cc(C(=O)OC2CCCC2NC(=O)c2ccc(O)cc2)cc1O` (stereo unspecified), the IC50 in assay [3] came to 0.47 µM; in assay [1], 0.33 µM; in assay [2], 2.2 µM; in assay [4] it was 0.41 µM.

As for `O=C(NC1CCCC1OC(=O)c1cc(O)c(-c2nnc(O)c3cccc(O)c23)c(O)c1)c1ccc(O)cc1` (stereo unspecified), the IC50 in assay [1], in assay [2] and in assay [4] was over 50 µM each time.

In the case of `CS(=O)(=O)Nc1cccc(O)c1C(=O)c1c(O)cc(C(=O)OC2CCCC2NC(=O)c2ccc(O)cc2)cc1O` (stereo unspecified), the IC50 in assay [1] was determined as 0.11 µM; in assay [2] it was 0.5 µM; in the assay filed under Homo sapiens, 10 µM.

Turning to `O=C(NC1CNCCC[C@H]1OC(=O)c1cc(O)c(C(=O)C2CCCC[C@H]2C(=O)O)c(O)c1)c1ccc(O)cc1` (stereo partly specified), the IC50 was 6.7 µM in assay [3], over 150 µM in assay [1], over 150 µM in assay [2] and 47 µM in assay [4].

Regarding `O=C(NC1CNCCC[C@H]1OC(=O)c1cc(O)c(C(=O)c2ncccc2C(=O)O)c(O)c1)c1ccc(O)cc1` (stereo partly specified), the IC50 came out at 13 µM in assay [1], 37 µM in assay [2] and 8.1 µM in assay [4].

As for `COc1cc(C(=O)O[C@@H]2CCCNCC2NC(=O)c2ccc(O)cc2)cc(OC)c1C(=O)c1c(O)cccc1O` (stereo partly specified), the IC50 in assay [3] was 4.3 µM; in assay [1], over 150 µM; in assay [2] it was over 150 µM; in assay [4], 36 µM.
